Laboratory results published in ChEMBL document CHEMBL2177098, “Synthesis and evaluation of novel ¹⁸F labeled 2-pyridinylbenzoxazole and 2-pyridinylbenzothiazole derivatives as ligands for positron emission tomography (PET) imaging of β-amyloid plaques” (J Med Chem, 2012).

Key:
[1] = Displacement of [125I]-IMPY from amyloid beta (1 to 42) fibrils after 2 hrs by gamma-counting analysis
Method in brief: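 Competition binding with aggregated Aβ1-42 fibrils and [125I]IMPY (60000−100000 cpm/100 μL) in 0.05% BSA (1 mL total); inhibitors 10⁻⁴−10^−8.5 M in ethanol. Incubated 37 °C for 2 h, then GF/B vacuum filtration with PBS (0.02 M, pH 7.4) washes and γ counting. Three repeats; IC50 converted to Ki by Cheng−Prusoff.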

Brain [2] = experiment: Drug uptake in wild type C57BL6 mouse brain at 370 KBq/100 ul after 1 hr by autoradiographic analysis; assay type: ADME, tissue-based; conditions: in vitro
Method in brief: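 Paraffin brain sections from 12-month-old male control C57BL6 mice were deparaffinized through xylene and graded ethanol, then held in PBS (0.2 M, pH 7.4) for 30 min. They were incubated with the ¹⁸F tracer (370 KBq per 100 μL) for 1 h at room temperature. Sections were washed in 40% EtOH, rinsed with water for 1 min, dried, and exposed to a phosphor plate for 2 h. The same sections were then stained with thioflavin S.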

Lung [3] = experiment: Drug uptake in ICR mouse lung at 370 kBq/100 ul, iv at 30 mins by gamma-counting analysis; assay type: ADME, organism-based; conditions: in vivo, 0.5 h
Method in brief: (§1)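 Male ICR mice (5 weeks, about 20 g) got 18F tracer in saline (370 KBq per 100 μL) via tail vein; n = 5 per time point, killed at 2, 10, 30, 60 min. Organs weighed and γ-counted; percent dose per gram wet tissue from comparison with diluted injectate aliquots.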

[4] = n-Octanol-PBS buffer partition coefficient, log D of the compound at 1.5 MBq after 3 mins at pH 7.4; assay type: physicochemical
Method in brief: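 The tracer was partitioned between n-octanol and PBS by vortexing for 3 min at room temperature, then centrifuged for 5 min at 3000 rpm. Samples of the octanol (50 μL) and aqueous (500 μL) layers were counted. log D is the log of the octanol/PBS counts-per-gram ratio. The octanol layer was repartitioned until values were consistent. Measured in triplicate and repeated three times.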

Liver [5] = experiment: Drug uptake in ICR mouse liver at 370 kBq/100 ul, iv at 30 mins by gamma-counting analysis; assay type: ADME, organism-based; conditions: in vivo, 0.5 h; method in brief: as §1
Spleen [6] = experiment: Drug uptake in ICR mouse spleen at 370 kBq/100 ul, iv at 2 mins by gamma-counting analysis; assay type: ADME, organism-based; conditions: in vivo; method in brief: as §1
Lung [7] = experiment: Drug uptake in ICR mouse lung at 370 kBq/100 ul, iv at 60 mins by gamma-counting analysis; assay type: ADME, organism-based; conditions: in vivo, 1 h; method in brief: as §1
Bone [8] = experiment: Drug uptake in ICR mouse bone at 370 kBq/100 ul, iv at 2 mins by gamma-counting analysis; assay type: ADME, organism-based, Bone element; conditions: in vivo; method in brief: as §1
Spleen [9] = experiment: Drug uptake in ICR mouse spleen at 370 kBq/100 ul, iv at 60 mins by gamma-counting analysis; assay type: ADME, organism-based; conditions: in vivo, 1 h; method in brief: as §1
Blood [10] = experiment: Drug uptake in ICR mouse blood at 370 kBq/100 ul, iv at 10 mins by gamma-counting analysis; assay type: ADME, organism-based; conditions: in vivo; method in brief: as §1
Brain [11] = experiment: Drug uptake in healthy human brain at 370 KBq/100 ul after 1 hr by autoradiographic analysis; assay type: ADME, tissue-based; conditions: in vitro
Bone [12] = experiment: Drug uptake in ICR mouse bone at 370 kBq/100 ul, iv at 30 mins by gamma-counting analysis; assay type: ADME, organism-based, Bone element; conditions: in vivo, 0.5 h; method in brief: as §1
Brain [13] = experiment: Drug uptake in ICR mouse brain at 370 kBq/100 ul, iv at 60 mins by gamma-counting analysis; assay type: ADME, organism-based; conditions: in vivo, 1 h; method in brief: as §1
Blood [14] = experiment: Drug uptake in ICR mouse blood at 370 kBq/100 ul, iv at 30 mins by gamma-counting analysis; assay type: ADME, organism-based; conditions: in vivo, 0.5 h; method in brief: as §1
Kidney [15] = experiment: Drug uptake in ICR mouse kidney at 370 kBq/100 ul, iv at 10 mins by gamma-counting analysis; assay type: ADME, organism-based; conditions: in vivo; method in brief: as §1
Bone [16] = experiment: Drug uptake in ICR mouse bone at 370 kBq/100 ul, iv at 60 mins by gamma-counting analysis; assay type: ADME, organism-based, Bone element; conditions: in vivo, 1 h; method in brief: as §1
Brain [17] = experiment: Ratio of drug uptake in brain at 2 mins to drug uptake in brain at 60 mins in ICR mouse at 370 KBq/100 ul, iv; assay type: ADME, organism-based; conditions: in vivo
Method in brief: (§2)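 Normal male ICR mice (5 weeks, about 20 g) received the ¹⁸F tracer in saline (370 KBq per 100 μL) by tail-vein injection. Groups of n = 5 were killed at 2, 10, 30 and 60 min. Organs were removed, weighed and γ-counted against diluted aliquots of the injectate, giving % dose per gram. Stomach and intestine were expressed per organ. The brain ratio is 2 min/60 min uptake. Values are mean ± SD.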

Lung [18] = experiment: Drug uptake in ICR mouse lung at 370 kBq/100 ul, iv at 10 mins by gamma-counting analysis; assay type: ADME, organism-based; conditions: in vivo; method in brief: as §1
Kidney [19] = experiment: Drug uptake in ICR mouse kidney at 370 kBq/100 ul, iv at 30 mins by gamma-counting analysis; assay type: ADME, organism-based; conditions: in vivo, 0.5 h; method in brief: as §1
Stomach [20] = experiment: Drug uptake in ICR mouse stomach assessed per organ at 370 kBq/100 ul, iv at 30 mins by gamma-counting analysis; assay type: ADME, organism-based; conditions: in vivo, 0.5 h
Method in brief: (§3)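 Male ICR mice (5 weeks, about 20 g) got 18F tracer in saline (370 KBq per 100 μL) via tail vein; n = 5 per time point, killed at 2, 10, 30, 60 min. Organs removed and γ-counted against diluted injectate; expressed as % injected dose per organ.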

Blood [21] = experiment: Drug uptake in ICR mouse blood at 370 kBq/100 ul, iv at 60 mins by gamma-counting analysis; assay type: ADME, organism-based; conditions: in vivo, 1 h; method in brief: as §1
Stomach [22] = experiment: Drug uptake in ICR mouse stomach assessed per organ at 370 kBq/100 ul, iv at 10 mins by gamma-counting analysis; assay type: ADME, organism-based; conditions: in vivo; method in brief: as §3
Stomach [23] = experiment: Drug uptake in ICR mouse stomach assessed per organ at 370 kBq/100 ul, iv at 2 mins by gamma-counting analysis; assay type: ADME, organism-based; conditions: in vivo; method in brief: as §3
Liver [24] = experiment: Drug uptake in ICR mouse liver at 370 kBq/100 ul, iv at 60 mins by gamma-counting analysis; assay type: ADME, organism-based; conditions: in vivo, 1 h; method in brief: as §1
Liver [25] = experiment: Drug uptake in ICR mouse liver at 370 kBq/100 ul, iv at 2 mins by gamma-counting analysis; assay type: ADME, organism-based; conditions: in vivo; method in brief: as §1
Heart [26] = experiment: Drug uptake in ICR mouse heart at 370 kBq/100 ul, iv at 10 mins by gamma-counting analysis; assay type: ADME, organism-based; conditions: in vivo; method in brief: as §1
Intestine [27] = experiment: Drug uptake in ICR mouse intestine assessed per organ at 370 kBq/100 ul, iv at 30 mins by gamma-counting analysis; assay type: ADME, organism-based; conditions: in vivo, 0.5 h; method in brief: as §3
Kidney [28] = experiment: Drug uptake in ICR mouse kidney at 370 kBq/100 ul, iv at 2 mins by gamma-counting analysis; assay type: ADME, organism-based; conditions: in vivo; method in brief: as §1
Brain [29] = experiment: Drug uptake in ICR mouse brain at 370 kBq/100 ul, iv at 10 mins by gamma-counting analysis; assay type: ADME, organism-based; conditions: in vivo; method in brief: as §1
Heart [30] = experiment: Drug uptake in ICR mouse heart at 370 kBq/100 ul, iv at 30 mins by gamma-counting analysis; assay type: ADME, organism-based; conditions: in vivo, 0.5 h; method in brief: as §1
Stomach [31] = experiment: Drug uptake in ICR mouse stomach assessed per organ at 370 kBq/100 ul, iv at 60 mins by gamma-counting analysis; assay type: ADME, organism-based; conditions: in vivo, 1 h; method in brief: as §2
Intestine [32] = experiment: Drug uptake in ICR mouse intestine assessed per organ at 370 kBq/100 ul, iv at 60 mins by gamma-counting analysis; assay type: ADME, organism-based; conditions: in vivo, 1 h; method in brief: as §3
Intestine [33] = experiment: Drug uptake in ICR mouse intestine assessed per organ at 370 kBq/100 ul, iv at 2 mins by gamma-counting analysis; assay type: ADME, organism-based; conditions: in vivo; method in brief: as §3
Heart [34] = experiment: Drug uptake in ICR mouse heart at 370 kBq/100 ul, iv at 2 mins by gamma-counting analysis; assay type: ADME, organism-based; conditions: in vivo; method in brief: as §1
Brain [35] = experiment: Drug uptake in ICR mouse brain at 370 kBq/100 ul, iv at 2 mins by gamma-counting analysis; assay type: ADME, organism-based; conditions: in vivo; method in brief: as §1
Spleen [36] = experiment: Drug uptake in ICR mouse spleen at 370 kBq/100 ul, iv at 30 mins by gamma-counting analysis; assay type: ADME, organism-based; conditions: in vivo, 0.5 h; method in brief: as §1
Blood [37] = experiment: Drug uptake in ICR mouse blood at 370 kBq/100 ul, iv at 2 mins by gamma-counting analysis; assay type: ADME, organism-based; conditions: in vivo; method in brief: as §1
Spleen [38] = experiment: Drug uptake in ICR mouse spleen at 370 kBq/100 ul, iv at 10 mins by gamma-counting analysis; assay type: ADME, organism-based; conditions: in vivo; method in brief: as §1
Heart [39] = experiment: Drug uptake in ICR mouse heart at 370 kBq/100 ul, iv at 60 mins by gamma-counting analysis; assay type: ADME, organism-based; conditions: in vivo, 1 h; method in brief: as §1
Liver [40] = experiment: Drug uptake in ICR mouse liver at 370 kBq/100 ul, iv at 10 mins by gamma-counting analysis; assay type: ADME, organism-based; conditions: in vivo; method in brief: as §1
Lung [41] = experiment: Drug uptake in ICR mouse lung at 370 kBq/100 ul, iv at 2 mins by gamma-counting analysis; assay type: ADME, organism-based; conditions: in vivo; method in brief: as §1
Intestine [42] = experiment: Drug uptake in ICR mouse intestine assessed per organ at 370 kBq/100 ul, iv at 10 mins by gamma-counting analysis; assay type: ADME, organism-based; conditions: in vivo; method in brief: as §3
Kidney [43] = experiment: Drug uptake in ICR mouse kidney at 370 kBq/100 ul, iv at 60 mins by gamma-counting analysis; assay type: ADME, organism-based; conditions: in vivo, 1 h; method in brief: as §1
Bone [44] = experiment: Drug uptake in ICR mouse bone at 370 kBq/100 ul, iv at 10 mins by gamma-counting analysis; assay type: ADME, organism-based, Bone element; conditions: in vivo; method in brief: as §1
Brain [45] = experiment: Drug uptake in ICR mouse brain at 370 kBq/100 ul, iv at 30 mins by gamma-counting analysis; assay type: ADME, organism-based; conditions: in vivo, 0.5 h; method in brief: as §1

- Ki [1]: 9.3 nM
- Drug uptake (Brain [2]): Not Active
- Drug uptake (Lung [3]): 3.11 % ID/g
- logD at 0.05 h [4]: 2.85
- Drug uptake (Liver [5]): 8.16 % ID/g
- Drug uptake (Spleen [6]): 2.68 % ID/g
- Drug uptake (Lung [7]): 1.93 % ID/g
- Drug uptake (Bone [8]): 1.19 % ID/g
- Drug uptake (Spleen [9]): 1.49 % ID/g
- Drug uptake (Blood [10]): 4.25 % ID/g
- Drug uptake (Brain [11]): Not Active
- Drug uptake (Bone [12]): 1.33 % ID/g
- Drug uptake (Brain [13]): 1.26 % ID/g
- Drug uptake (Blood [14]): 3.49 % ID/g
- Drug uptake (Kidney [15]): 4.04 % ID/g
- Drug uptake (Bone [16]): 1.42 % ID/g
- Ratio (Brain [17]): 1.77
- Drug uptake (Lung [18]): 3.36 % ID/g
- Drug uptake (Kidney [19]): 3.12 % ID/g
- Drug uptake (Stomach [20]): 11.46 %ID
- Drug uptake (Blood [21]): 2.94 % ID/g
- Drug uptake (Stomach [22]): 9.44 %ID
- Drug uptake (Stomach [23]): 2.96 %ID
- Drug uptake (Liver [24]): 4.12 % ID/g
- Drug uptake (Liver [25]): 15.22 % ID/g
- Drug uptake (Heart [26]): 2.16 % ID/g
- Drug uptake (Intestine [27]): 21.68 %ID
- Drug uptake (Kidney [28]): 6.02 % ID/g
- Drug uptake (Brain [29]): 1.63 % ID/g
- Drug uptake (Heart [30]): 1.96 % ID/g
- Drug uptake (Stomach [31]): 8.78 %ID
- Drug uptake (Intestine [32]): 18.6 %ID
- Drug uptake (Intestine [33]): 5.69 %ID
- Drug uptake (Heart [34]): 3.53 % ID/g
- Drug uptake (Brain [35]): 2.23 % ID/g
- Drug uptake (Spleen [36]): 1.74 % ID/g
- Drug uptake (Blood [37]): 6.92 % ID/g
- Drug uptake (Spleen [38]): 2.05 % ID/g
- Drug uptake (Heart [39]): 1.85 % ID/g
- Drug uptake (Liver [40]): 9.38 % ID/g
- Drug uptake (Lung [41]): 5.53 % ID/g
- Drug uptake (Intestine [42]): 10.06 %ID
- Drug uptake (Kidney [43]): 2.66 % ID/g
- Drug uptake (Bone [44]): 0.86 % ID/g
- Drug uptake (Brain [45]): 1.31 % ID/g
SMILES: CNc1ccc(-c2nc3ccc(OCCOCCOCC[18F])cc3s2)cn1
